Test results published in ChEMBL document CHEMBL1125750, “Dual antagonists of platelet activating factor and histamine. Identification of structural requirements for dual activity of N-Acyl-4-(5,6-dihydro-11H-benzo [5,6]cyclohepta-[1,2-b]pyridin-11-ylidene)piperidines” (J Med Chem, 1991).

What was measured:
[1] = biological target: Histamine H1 receptor (Rattus norvegicus, UniProt P31390); assay: Binding affinity to histamine H1 receptor in rat brain membranes was evaluated using [3H]-pyrilamine as radioligand; format: cell membranes
[2] = %inhibition of guinea pig bronchospasm at a peroral dose of 10 mg/kg and after 2 hr followed by iv challenge with 0.4 micro g/kg of PAF; format: functional; details: Cavia porcellus, Bronchiole, route oral
Summary of the method: (§1)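 Compound given orally 2 h before an iv PAF challenge at 0.4 µg/kg. Values are reported as mean ± standard error of the mean unless noted otherwise, with N animals per determination.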

[3] = test system: Cavia porcellus; assay: Compound tested for its %inhibition of guinea pig bronchospasm at a peroral dose of 10 mg/kg and after 2 hr followed by iv challenge with 0.4 micro g/kg of histamine.; format: functional; details: Bronchiole, route oral
[4] = test system: Cavia porcellus; assay: Compound tested for its %inhibition of guinea pig bronchospasm at a peroral dose of 10 mg/kg and after 2 hr followed by iv challenge with 0.4 micro g/kg of PAF.; format: functional; details: Bronchiole, route oral; summary of the method: as §1
[5] = test system: Cavia porcellus; assay: Compound tested for its %inhibition of guinea pig bronchospasm at a peroral dose of 10 mg/Kg and after 2 hr followed by iv challenge with 10 ug/Kg of histamine
[6] = test system: Cavia porcellus; assay: as above; remark: listed apart in the source
[7] = test system: Cavia porcellus; assay: Compound tested for inhibition of guinea pig bronchospasm at a peroral dose of 10 mg/Kg and after 2 hr followed by iv challenge with 0.4 ug/Kg of PAF; format: functional, Bronchiole
[8] = test system: Cavia porcellus; assay: Compound tested for its %inhibition of guinea pig bronchospasm at a peroral dose of 3 mg/Kg and after 2 hr followed by iv challenge with 0.4 ug/Kg of histamine

Histamine H1 receptor, sequence (P31390 whole entry): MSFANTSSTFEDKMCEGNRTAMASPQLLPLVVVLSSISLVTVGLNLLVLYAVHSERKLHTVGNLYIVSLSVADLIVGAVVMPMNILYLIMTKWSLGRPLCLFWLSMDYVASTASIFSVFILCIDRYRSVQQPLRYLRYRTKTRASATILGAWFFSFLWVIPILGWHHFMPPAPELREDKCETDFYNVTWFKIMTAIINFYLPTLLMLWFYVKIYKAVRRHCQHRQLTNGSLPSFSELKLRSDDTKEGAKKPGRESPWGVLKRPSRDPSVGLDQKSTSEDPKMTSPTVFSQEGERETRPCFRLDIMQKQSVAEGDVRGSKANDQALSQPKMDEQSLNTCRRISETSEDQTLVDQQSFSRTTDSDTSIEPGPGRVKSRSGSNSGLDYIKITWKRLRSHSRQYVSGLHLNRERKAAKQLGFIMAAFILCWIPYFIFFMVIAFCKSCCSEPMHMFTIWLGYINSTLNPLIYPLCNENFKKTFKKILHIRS

CC(=O)N1CCC(=C2c3ccc(C)cc3CCc3cccnc32)CC1
Ki [1]: 190 nM

CN1CCC(=C2c3ccccc3CCc3cccnc32)CC1 [AZATADINE]
Ki [1]: 3.9 nM

CC(=O)N1CCC(=C2c3cc(Cl)ccc3CCc3cccnc32)CC1
Ki [1]: 1500 nM

Cc1nnc2n1-c1sc(CCC(=O)N3CCOCC3)cc1C(c1ccccc1Cl)=NC2 [APAFANT]
inhibition in vivo at 10 mg/kg [2]: 99% | inhibition in vivo at 10 mg/kg [3]: 7% | inhibition in vivo at 10 mg/kg [4]: 60%

COc1ccc2c(c1)CCc1cccnc1C2=C1CCN(C(C)=O)CC1
Ki [1]: 1600 nM

CC(=O)N1CCC(=C2c3ccccc3CCc3ccccc32)CC1
Ki [1]: 5000 nM

CC(=O)N1CCC(=C2c3ccc(O)cc3CCc3cccnc32)CC1
Ki [1]: > 6300 nM

CC(=O)N1CCC(=C(c2ccc(Cl)cc2)c2ccccn2)CC1
Ki [1]: > 6300 nM

CC(=O)C1CCC(=C2c3ccc(Cl)cc3CCc3cccnc32)CC1 (stereo not given)
Ki [1]: 1200 nM

CC(=O)N1CCC(=C2c3ccc(Cl)cc3CCc3cccnc32)CC1 [SCH-37370]
Ki [1]: 320 nM | Inhibition [5]: 99%

O=CN1CCC(=C2c3ccc(Cl)cc3CCc3cccnc32)CC1
Ki [1]: 21 nM

CC(=O)N1CCC(=C2c3ccc(Br)cc3CCc3cccnc32)CC1
Inhibition [5]: 99%

CC(=O)N(C)CC/C=C1\c2ccc(Cl)cc2CCc2cccnc21
Ki [1]: 290 nM

CC(=O)N1CCC(=C2c3cc(Cl)c(Cl)cc3CCc3cccnc32)CC1
Ki [1]: 3100 nM

CCCC(=O)N1CCC(=C2c3ccc(Cl)cc3CCc3cccnc32)CC1
Ki [1]: 51 nM

CC(=O)N1CCC(=C2c3cc(F)c(F)cc3CCc3cccnc32)CC1
Ki [1]: 10000 nM | Inhibition [6]: 0%

O=C(c1ccccc1)N1CCC(=C2c3ccc(Cl)cc3CCc3cccnc32)CC1
Ki [1]: 190 nM

CCC(=O)N1CCC(=C2c3ccc(Cl)cc3CCc3cccnc32)CC1
Ki [1]: 48 nM

CC(=O)N(C)CC/C=C1/c2ccc(Cl)cc2CCc2cccnc21
Ki [1]: 850 nM

CC(C)(C)C(=O)N1CCC(=C2c3ccc(Cl)cc3CCc3cccnc32)CC1
Ki [1]: 81 nM

CC(=O)N1CCC(=C2c3cc(F)ccc3CCc3cccnc32)CC1
Ki [1]: 2900 nM

CC(=O)N1CCC(=C2c3ccccc3CCc3cccnc32)CC1
Ki [1]: 2000 nM | Inhibition [6]: 96% | Inhibition [7]: 44%

CC(=O)N1CCC(=C2c3ccc(F)cc3CCc3cccnc32)CC1
Inhibition [8]: 79% | Ki [1]: 720 nM
